Data published in ChEMBL document CHEMBL4765437, “Design, synthesis and biological evaluation of pyrazolo[3,4-d]pyrimidine-based protein kinase D inhibitors” (Eur J Med Chem, 2020).
The source made the active and inactive calls. No cut-off for these calls is given here.

What was measured:
PANC-1 [1] = assay: Antiproliferative activity against human PANC-1 cells assessed as reduction in cell proliferation at 5 uM measured after 48 to 144 hrs by MTT assay; type: functional, cell-based; settings: time 48-144 hrs
Summary of the method: (§1)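 PANC-1 cells at 2000 cells/well, attached 4 h, then given compound at 5 µM or 0.25% DMSO vehicle. Grown 0, 48, 96 or 144 h, then MTT at 0.5 mg/mL final for 3 h, lysis in DMSO, absorbance at 550 nm. Four experiments (n=4), mean and SEM; two-way ANOVA with Dunnett's test against DMSO.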

LN-229 = assay: Antiproliferative activity against human LN-229 cells assessed as reduction in cell viability incubated for 72 hrs by IncuCyte live-cell automated imaging analysis; settings: LN-229, 72 h
CAPAN-1 = assay: Antiproliferative activity against human CAPAN-1 cells assessed as reduction in cell viability incubated for 72 hrs by IncuCyte live-cell automated imaging analysis; settings: CAPAN-1, 72 h
HCT-116 = assay: Antiproliferative activity against human HCT-116 cells assessed as reduction in cell viability incubated for 72 hrs by IncuCyte live-cell automated imaging analysis; settings: HCT-116, 72 h
NCI-H460 = assay: Antiproliferative activity against human NCI-H460 cells assessed as reduction in cell viability incubated for 72 hrs by IncuCyte live-cell automated imaging analysis; settings: NCI-H460, 72 h
[2] = Antiproliferative activity against human DND41 cells assessed as reduction in cell viability incubated for 72 hrs by IncuCyte live-cell automated imaging analysis; settings: DND41, 72 h
HL-60 = assay: Antiproliferative activity against human HL-60 cells assessed as reduction in cell viability incubated for 72 hrs by IncuCyte live-cell automated imaging analysis; settings: HL-60, 72 h
K562 = assay: Antiproliferative activity against human K562 cells assessed as reduction in cell viability incubated for 72 hrs by IncuCyte live-cell automated imaging analysis; settings: K562, 72 h
Z-138 = assay: Antiproliferative activity against human Z138 cells assessed as reduction in cell viability incubated for 72 hrs by IncuCyte live-cell automated imaging analysis; settings: Z-138, 72 h
[3] = biological target: T1, Serine/threonine-protein kinase D1 (Homo sapiens, UniProt Q15139); assay: Inhibition of recombinant FLAG-tagged PKD1 (unknown origin) expressed in HEK293T cells using Syntide-2 as substrate measured after 15 mins by ADP-Glo assay
T1 sequence (Q15139 whole entry): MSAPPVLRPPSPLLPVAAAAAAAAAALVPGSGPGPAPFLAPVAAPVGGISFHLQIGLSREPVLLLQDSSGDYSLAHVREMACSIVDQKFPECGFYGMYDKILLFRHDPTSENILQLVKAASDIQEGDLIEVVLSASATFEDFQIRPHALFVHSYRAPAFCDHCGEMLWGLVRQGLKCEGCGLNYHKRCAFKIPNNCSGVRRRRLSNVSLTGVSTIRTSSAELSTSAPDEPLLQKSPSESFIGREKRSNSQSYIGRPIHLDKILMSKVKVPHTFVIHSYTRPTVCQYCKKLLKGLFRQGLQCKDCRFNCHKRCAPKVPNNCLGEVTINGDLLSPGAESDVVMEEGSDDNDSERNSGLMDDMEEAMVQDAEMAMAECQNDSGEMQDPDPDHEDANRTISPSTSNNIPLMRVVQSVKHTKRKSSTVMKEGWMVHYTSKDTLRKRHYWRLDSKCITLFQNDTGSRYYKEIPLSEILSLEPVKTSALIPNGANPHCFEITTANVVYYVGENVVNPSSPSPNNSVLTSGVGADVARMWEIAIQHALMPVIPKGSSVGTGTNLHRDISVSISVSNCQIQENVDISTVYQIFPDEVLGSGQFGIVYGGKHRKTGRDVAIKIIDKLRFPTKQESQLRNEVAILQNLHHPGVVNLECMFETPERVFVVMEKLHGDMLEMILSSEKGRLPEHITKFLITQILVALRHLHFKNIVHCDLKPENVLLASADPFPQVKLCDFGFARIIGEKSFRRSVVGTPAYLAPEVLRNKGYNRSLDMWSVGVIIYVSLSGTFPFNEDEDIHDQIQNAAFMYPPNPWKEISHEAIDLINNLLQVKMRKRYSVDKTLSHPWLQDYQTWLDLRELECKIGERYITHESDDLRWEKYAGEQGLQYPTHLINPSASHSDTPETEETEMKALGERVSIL

[4] = biological target: T2, Serine/threonine-protein kinase D2 (Homo sapiens, UniProt Q9BZL6); assay: Inhibition of recombinant FLAG-tagged PKD2 (unknown origin) expressed in HEK293T cells using Syntide-2 as substrate measured after 15 mins by ADP-Glo assay
T2 sequence (Q9BZL6 whole entry): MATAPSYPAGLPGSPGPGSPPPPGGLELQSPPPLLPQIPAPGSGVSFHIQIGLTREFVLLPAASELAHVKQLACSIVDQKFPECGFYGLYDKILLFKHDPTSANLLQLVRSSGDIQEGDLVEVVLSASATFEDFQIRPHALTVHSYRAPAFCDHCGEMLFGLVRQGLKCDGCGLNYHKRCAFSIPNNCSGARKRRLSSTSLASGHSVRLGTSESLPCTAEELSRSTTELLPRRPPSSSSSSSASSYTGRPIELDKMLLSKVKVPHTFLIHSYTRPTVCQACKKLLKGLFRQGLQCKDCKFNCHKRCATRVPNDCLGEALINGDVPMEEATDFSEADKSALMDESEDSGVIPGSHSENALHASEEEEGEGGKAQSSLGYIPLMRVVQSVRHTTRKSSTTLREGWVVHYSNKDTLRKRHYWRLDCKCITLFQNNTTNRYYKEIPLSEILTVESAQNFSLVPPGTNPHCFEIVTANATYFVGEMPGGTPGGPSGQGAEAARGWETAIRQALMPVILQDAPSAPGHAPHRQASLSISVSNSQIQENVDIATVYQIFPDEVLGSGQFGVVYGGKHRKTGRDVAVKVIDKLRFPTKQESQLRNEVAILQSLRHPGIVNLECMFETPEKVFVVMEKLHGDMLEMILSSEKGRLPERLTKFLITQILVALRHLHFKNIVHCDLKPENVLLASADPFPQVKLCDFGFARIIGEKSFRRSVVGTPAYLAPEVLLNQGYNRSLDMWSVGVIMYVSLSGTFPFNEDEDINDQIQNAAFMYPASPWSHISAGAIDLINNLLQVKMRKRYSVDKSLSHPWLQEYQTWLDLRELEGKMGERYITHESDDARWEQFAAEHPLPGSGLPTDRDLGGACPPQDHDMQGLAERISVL

[5] = biological target: T3, Serine/threonine-protein kinase D3 (Homo sapiens, UniProt O94806); assay: Inhibition of recombinant FLAG-tagged PKD3 (unknown origin) expressed in HEK293T cells using Syntide-2 as substrate measured after 15 mins by ADP-Glo assay
T3 sequence (O94806 whole entry): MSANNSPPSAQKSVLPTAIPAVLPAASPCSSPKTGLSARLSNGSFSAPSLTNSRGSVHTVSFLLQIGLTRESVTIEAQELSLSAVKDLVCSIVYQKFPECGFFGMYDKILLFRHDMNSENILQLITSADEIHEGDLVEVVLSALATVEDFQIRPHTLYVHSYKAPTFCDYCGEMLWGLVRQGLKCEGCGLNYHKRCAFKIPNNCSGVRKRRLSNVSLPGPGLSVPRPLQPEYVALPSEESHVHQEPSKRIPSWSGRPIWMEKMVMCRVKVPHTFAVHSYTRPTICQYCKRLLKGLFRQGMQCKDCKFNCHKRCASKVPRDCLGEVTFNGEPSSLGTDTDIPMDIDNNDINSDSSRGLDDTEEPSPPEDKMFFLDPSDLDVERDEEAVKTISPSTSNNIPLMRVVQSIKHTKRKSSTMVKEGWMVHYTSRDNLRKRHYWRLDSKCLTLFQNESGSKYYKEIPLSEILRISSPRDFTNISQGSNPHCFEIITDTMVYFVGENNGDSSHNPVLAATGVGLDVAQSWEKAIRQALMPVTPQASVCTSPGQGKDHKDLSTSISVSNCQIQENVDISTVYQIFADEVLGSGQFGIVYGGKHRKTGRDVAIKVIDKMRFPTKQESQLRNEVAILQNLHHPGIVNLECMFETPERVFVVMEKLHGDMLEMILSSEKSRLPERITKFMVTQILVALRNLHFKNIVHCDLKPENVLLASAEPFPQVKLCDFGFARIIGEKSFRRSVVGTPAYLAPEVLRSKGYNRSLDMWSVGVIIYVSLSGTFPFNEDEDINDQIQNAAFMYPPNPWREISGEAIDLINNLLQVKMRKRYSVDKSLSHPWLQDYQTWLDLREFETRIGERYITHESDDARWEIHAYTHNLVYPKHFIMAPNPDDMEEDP

[6] = biological target: Calcium/calmodulin-dependent protein kinase type II subunit alpha (Homo sapiens) (UniProt Q9UQM7); assay: Inhibition of recombinant human full-length N-terminal GST-fused CaMK2alpha (1 to 478 residues) expressed in baculovirus expression system at 1 to 10 uM using Syntide-2 peptide as substrate measured after 10 mins by [gamma-32P]ATP by scintillation counting method; settings: dose 1-10 µM
Summary of the method: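 Radiometric kinase assay in 40 µL: 50 mM Tris-HCl pH 7.4, 10 mM MgCl2, 2 mM CaCl2, calmodulin, 50 ng CAMKIIα, 2 µg Syntide-2 substrate, 25 µM ATP plus 2 µCi [γ-32P]ATP, with compounds at the indicated concentrations.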

[7] = biological target: Protein kinase C delta type (Homo sapiens) (UniProt Q05655); assay: Inhibition of recombinant human full-length N-terminal GST-fused PKCdelta (1 to 676 residues) expressed in baculovirus expression system at 1 to 10 uM using MARCKS peptide as substrate measured after 10 mins by [gamma-32P]ATP by scintillation counting method; settings: dose 1-10 µM
Summary of the method: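 Radiometric PKCδ assay: 50 mM Tris-HCl pH 7.4, 10 mM MgCl2, 4 µL phosphatidylserine/PDBu vesicle stock (dried lipids resuspended in 50 mM Tris pH 7.4 and sonicated), 50 ng PKCδ, 5 µg MARCKS peptide substrate, 25 µM ATP plus 2 µCi [γ-32P]ATP.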

PANC-1 [8] = assay: Antiproliferative activity against human PANC-1 cells assessed as reduction in cell proliferation at 5 uM measured after 96 to 144 hrs by MTT assay; type: functional, cell-based; settings: time 96-144 hrs; summary of the method: as §1

Sequence of Calcium/calmodulin-dependent protein kinase type II subunit alpha (Homo sapiens) (Q9UQM7 whole entry, the tested form may be a part): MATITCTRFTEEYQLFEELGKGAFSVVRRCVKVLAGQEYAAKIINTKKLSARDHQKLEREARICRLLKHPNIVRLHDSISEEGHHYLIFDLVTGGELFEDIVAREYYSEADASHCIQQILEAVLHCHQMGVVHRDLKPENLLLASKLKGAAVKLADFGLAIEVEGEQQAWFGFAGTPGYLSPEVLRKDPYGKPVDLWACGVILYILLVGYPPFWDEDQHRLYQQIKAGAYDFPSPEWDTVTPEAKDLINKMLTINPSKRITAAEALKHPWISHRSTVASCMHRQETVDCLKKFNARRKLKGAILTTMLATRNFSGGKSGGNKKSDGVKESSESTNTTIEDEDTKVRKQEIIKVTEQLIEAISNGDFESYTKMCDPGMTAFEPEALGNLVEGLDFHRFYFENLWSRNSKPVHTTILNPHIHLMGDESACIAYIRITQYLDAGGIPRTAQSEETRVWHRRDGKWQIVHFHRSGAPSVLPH
Sequence of Protein kinase C delta type (Homo sapiens) (Q05655 whole entry, looked up, the tested form may be a part): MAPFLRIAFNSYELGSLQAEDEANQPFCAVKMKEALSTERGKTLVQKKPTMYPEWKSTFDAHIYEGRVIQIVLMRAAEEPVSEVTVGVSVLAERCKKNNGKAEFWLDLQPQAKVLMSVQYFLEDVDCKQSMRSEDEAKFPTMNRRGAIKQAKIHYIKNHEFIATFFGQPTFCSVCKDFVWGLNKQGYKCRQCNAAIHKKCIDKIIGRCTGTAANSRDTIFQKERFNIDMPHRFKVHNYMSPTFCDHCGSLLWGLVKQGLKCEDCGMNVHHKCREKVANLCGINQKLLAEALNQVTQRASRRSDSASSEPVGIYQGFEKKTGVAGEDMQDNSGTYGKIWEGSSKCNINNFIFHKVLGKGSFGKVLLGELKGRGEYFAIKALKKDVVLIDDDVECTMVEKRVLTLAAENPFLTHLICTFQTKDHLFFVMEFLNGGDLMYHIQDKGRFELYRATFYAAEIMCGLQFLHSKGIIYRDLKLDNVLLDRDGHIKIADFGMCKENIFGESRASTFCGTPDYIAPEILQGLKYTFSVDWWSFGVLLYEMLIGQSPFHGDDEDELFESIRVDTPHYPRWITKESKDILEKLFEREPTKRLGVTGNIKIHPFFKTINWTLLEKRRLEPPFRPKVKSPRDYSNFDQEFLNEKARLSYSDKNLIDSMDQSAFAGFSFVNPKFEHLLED

Structure (SMILES): Nc1ncnc2c1c(-c1c[nH]c3ccccc13)nn2CC1CCNCC1
- Activity (PANC-1 [1]): inactive
- IC50 (LN-229): 80.6 µM
- IC50 (CAPAN-1): 40.7 µM
- IC50 (HCT-116): > 100 µM
- IC50 (NCI-H460): > 95.8 µM
- IC50 [2]: 42.7 µM
- IC50 (HL-60): 17.9 µM
- IC50 (K562): > 100 µM
- IC50 (Z-138): 35.3 µM

Structure (SMILES): CC[C@@H](N)CNc1ccnc(-c2cc(-c3cnn(C)c3)ccc2O)n1
- IC50 [3]: 0.016 µM
- IC50 [4]: 0.009 µM
- IC50 (LN-229): 0.6 µM
- IC50 (CAPAN-1): 1.8 µM
- IC50 (HCT-116): 1.7 µM
- IC50 (NCI-H460): 1.9 µM
- IC50 [2]: 1 µM
- IC50 (HL-60): 1 µM
- IC50 (K562): 2.2 µM
- IC50 (Z-138): 0.7 µM

Structure (SMILES): CC(C)(CO)Cn1nc(-c2c[nH]c3ccccc23)c2c(N)ncnc21
- IC50 (LN-229): 52.6 µM
- IC50 (CAPAN-1): 4.7 µM
- IC50 (HCT-116): 13.4 µM
- IC50 (NCI-H460): 14 µM
- IC50 [2]: 13.1 µM
- IC50 (HL-60): 27.6 µM
- IC50 (K562): 12 µM
- IC50 (Z-138): 19.6 µM

Structure (SMILES): CCOc1ccc2cc(-c3nn(CC4CCN(C)CC4)c4ncnc(N)c34)ccc2n1
- IC50 (LN-229): 45.2 µM
- IC50 (CAPAN-1): > 100 µM
- IC50 (HCT-116): > 55.2 µM
- IC50 (NCI-H460): > 100 µM
- IC50 [2]: 35.5 µM
- IC50 (HL-60): > 100 µM
- IC50 (K562): > 100 µM
- IC50 (Z-138): 30.4 µM

Structure (SMILES): CC(C)(C)n1nc(-c2c[nH]c3ccccc23)c2c(N)ncnc21
- IC50 [3]: 0.108 µM
- IC50 [4]: 0.094 µM
- IC50 [5]: 0.108 µM
- inhibition [6]: inactive
- inhibition [7]: inactive
- Activity (PANC-1 [8]): Active
- IC50 (LN-229): 39.2 µM
- IC50 (CAPAN-1): 1.6 µM
- IC50 (HCT-116): 2.5 µM
- IC50 (NCI-H460): 4 µM
- IC50 [2]: 9.8 µM
- IC50 (HL-60): 7.8 µM
- IC50 (K562): 3.7 µM
- IC50 (Z-138): 9.7 µM

Structure (SMILES): Cn1cc(-c2nn(C(C)(C)C)c3ncnc(N)c23)c2ccccc21
- IC50 (LN-229): > 78.3 µM
- IC50 (CAPAN-1): 21.3 µM
- IC50 (HCT-116): 63 µM
- IC50 (NCI-H460): 73.9 µM
- IC50 [2]: > 41.4 µM
- IC50 (HL-60): > 25.6 µM
- IC50 (K562): > 33.7 µM
- IC50 (Z-138): > 38.2 µM

Structure (SMILES): CC(C)(C)n1nc(Cc2cccc3ccccc23)c2c(N)ncnc21
- IC50 [3]: 1.01 µM
- IC50 [4]: 0.786 µM
- IC50 [5]: 0.616 µM
- IC50 (LN-229): > 100 µM
- IC50 (CAPAN-1): 23 µM
- IC50 (HCT-116): > 100 µM
- IC50 (NCI-H460): > 100 µM
- IC50 [2]: > 26.1 µM
- IC50 (HL-60): 24.1 µM
- IC50 (K562): > 36.3 µM
- IC50 (Z-138): > 23.7 µM
